Test results taken from ChEMBL document CHEMBL3286281, “Amino derivatives of glycyrrhetinic acid as potential inhibitors of cholinesterases” (Bioorg Med Chem, 2014).

Assays:
[1] = Selectivity ratio of Ki for Electrophorus electricus AChE to Ki for equine serum BChE
How it was run: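 Ki from Ellman kinetics at pH 8.0 and 30 °C after 20 min enzyme–inhibitor–DTNB preincubation. Inhibitor at several concentrations plus a water blank; ATChI or BTChI at 0.9375, 0.625, 0.325 and 0.1875 mM. A415 read every 1 min for 30 min, in triplicate. Ki from Lineweaver-Burk, Dixon and Cornish-Bowden plots; F = Ki(AChE)/Ki(BChE).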

[2] = target: Cholinesterase (Equus caballus, UniProt P81908); test: Inhibition of equine serum BChE using butyrylthiocholine iodide as substrate after 20 mins measured for 1 min interval for 30 mins by Ellman's method
[3] = target: Acetylcholinesterase (Electrophorus electricus, UniProt O42275); test: Inhibition of Electrophorus electricus AChE using acetylthiocholine iodide as substrate after 20 mins measured for 1 min interval for 30 mins by Ellman's method
[4] = Solubility of the compound; type: physicochemical

Cholinesterase, sequence (P81908 whole entry): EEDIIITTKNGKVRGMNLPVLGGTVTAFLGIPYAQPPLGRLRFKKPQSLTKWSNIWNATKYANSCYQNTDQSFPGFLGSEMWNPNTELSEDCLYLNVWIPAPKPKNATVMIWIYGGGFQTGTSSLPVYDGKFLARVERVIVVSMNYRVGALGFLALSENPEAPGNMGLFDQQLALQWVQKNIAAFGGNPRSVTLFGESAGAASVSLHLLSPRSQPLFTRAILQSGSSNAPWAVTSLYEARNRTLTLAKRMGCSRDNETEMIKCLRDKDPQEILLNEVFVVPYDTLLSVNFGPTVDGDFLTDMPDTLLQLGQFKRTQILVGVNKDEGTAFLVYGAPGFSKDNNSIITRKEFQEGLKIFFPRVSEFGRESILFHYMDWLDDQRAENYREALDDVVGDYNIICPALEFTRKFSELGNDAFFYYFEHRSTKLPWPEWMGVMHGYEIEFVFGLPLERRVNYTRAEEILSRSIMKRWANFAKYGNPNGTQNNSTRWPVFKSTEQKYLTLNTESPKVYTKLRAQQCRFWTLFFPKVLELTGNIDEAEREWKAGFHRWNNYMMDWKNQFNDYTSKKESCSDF
Acetylcholinesterase, sequence (O42275 whole entry): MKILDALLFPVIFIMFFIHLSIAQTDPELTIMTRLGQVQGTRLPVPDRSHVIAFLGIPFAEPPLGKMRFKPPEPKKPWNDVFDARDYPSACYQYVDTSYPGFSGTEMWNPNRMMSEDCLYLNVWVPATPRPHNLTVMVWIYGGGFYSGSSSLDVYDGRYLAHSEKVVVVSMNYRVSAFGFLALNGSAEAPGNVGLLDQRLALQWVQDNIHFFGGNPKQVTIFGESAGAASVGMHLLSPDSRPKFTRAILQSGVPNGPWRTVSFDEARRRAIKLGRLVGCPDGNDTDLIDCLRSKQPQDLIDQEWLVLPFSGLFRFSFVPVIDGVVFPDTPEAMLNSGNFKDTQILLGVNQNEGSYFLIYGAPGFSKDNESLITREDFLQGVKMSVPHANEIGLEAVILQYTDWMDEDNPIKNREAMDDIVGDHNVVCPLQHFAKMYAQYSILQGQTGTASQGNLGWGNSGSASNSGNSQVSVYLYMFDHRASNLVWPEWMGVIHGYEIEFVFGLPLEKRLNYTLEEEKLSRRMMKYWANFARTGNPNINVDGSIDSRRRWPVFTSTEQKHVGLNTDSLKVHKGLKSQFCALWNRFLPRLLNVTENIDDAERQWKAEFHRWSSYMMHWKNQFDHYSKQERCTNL

Row | solubility [4] | SMILES | Ratio Ki [1] | Ki [2] [µM] | Ki [3] [µM]
1 |  | COC(=O)[C@@]1(C)CC[C@]2(C)CC[C@]3(C)C(=CC(=O)[C@@H]4[C@@]5(C)CC[C@H](OC(=O)[C@H](C)N)C(C)(C)[C@@H]5CC[C@]43C)[C@@H]2C1 [listing 1 of 2 here] | < 0.21 |  | 
2 |  | CCOC(=O)[C@@]1(C)CC[C@]2(C)CC[C@]3(C)C(=CC(=O)[C@@H]4[C@@]5(C)CC[C@H](OC(=O)[C@@H](N)Cc6ccccc6)C(C)(C)[C@@H]5CC[C@]43C)[C@@H]2C1 | < 0.14 | > 100 | 13.7
3 |  | CC(C)(C)OC(=O)NCCCNC(=O)[C@@]1(C)CC[C@]2(C)CC[C@]3(C)C(=CC(=O)[C@@H]4[C@@]5(C)CC[C@H](O)C(C)(C)[C@@H]5CC[C@]43C)[C@@H]2C1 |  | > 10 | > 10
4 |  | C=CCCOC(=O)[C@@]1(C)CC[C@]2(C)CC[C@]3(C)C(=CC(=O)[C@@H]4[C@@]5(C)CC[C@H](O)C(C)(C)[C@@H]5CC[C@]43C)[C@@H]2C1 | < 0.15 | > 100 | 14.9
5 |  | COC(=O)[C@@]1(C)CC[C@]2(C)CC[C@]3(C)C(=CC(=O)[C@@H]4[C@@]5(C)CC[C@H](OC(=O)[C@@H](N)CC(=O)O)C(C)(C)[C@@H]5CC[C@]43C)[C@@H]2C1 | < 0.16 | > 100 | 16.2
6 |  | CNCC(=O)O[C@H]1CC[C@]2(C)[C@H]3C(=O)C=C4[C@@H]5C[C@@](C)(C(=O)OC)CC[C@]5(C)CC[C@@]4(C)[C@]3(C)CC[C@H]2C1(C)C | < 0.21 | > 100 | 20.4
7 |  | COC(=O)[C@@]1(C)CC[C@]2(C)CC[C@]3(C)C(=CC(=O)[C@@H]4[C@@]5(C)CC[C@H](OC(=O)[C@@H](N)Cc6ccccc6)C(C)(C)[C@@H]5CC[C@]43C)[C@@H]2C1 | < 0.21 | > 100 | 20.7
8 |  | COC(=O)[C@@]1(C)CC[C@]2(C)CC[C@]3(C)C(=CC(=O)[C@@H]4[C@@]5(C)CC[C@H](OC(=O)[C@@H](N)CC(=O)OCc6ccccc6)C(C)(C)[C@@H]5CC[C@]43C)[C@@H]2C1 | < 0.28 | > 100 | 28.1
9 |  | COC(=O)[C@@]1(C)CC[C@]2(C)CC[C@]3(C)C(=CC(=O)[C@@H]4[C@@]5(C)CC[C@H](OC(=O)[C@@H]6CCCN6)C(C)(C)[C@@H]5CC[C@]43C)[C@@H]2C1 | < 0.24 | > 100 | 23.5
10 | Insoluble | CC[C@H](C)[C@H](N)C(=O)O[C@H]1CC[C@]2(C)[C@H]3C(=O)C=C4[C@@H]5C[C@@](C)(C(=O)OC)CC[C@]5(C)CC[C@@]4(C)[C@]3(C)CC[C@H]2C1(C)C |  |  | 
11 |  | COC(=O)[C@@]1(C)CC[C@]2(C)CC[C@]3(C)C(=CC(=O)[C@@H]4[C@@]5(C)CC[C@H](OC(=O)[C@@H](N)CCCCN)C(C)(C)[C@@H]5CC[C@]43C)[C@@H]2C1 | < 0.2 | > 100 | 20
12 |  | CC1(C)[C@@H](O)CC[C@]2(C)[C@H]3C(=O)C=C4[C@@H]5C[C@@](C)(C(=O)NCCN)CC[C@]5(C)CC[C@@]4(C)[C@]3(C)CC[C@@H]12 |  | > 100 | > 100
13 | Insoluble | COC(=O)C[C@H](N)C(=O)O[C@H]1CC[C@]2(C)[C@H]3C(=O)C=C4[C@@H]5C[C@@](C)(C(=O)OC)CC[C@]5(C)CC[C@@]4(C)[C@]3(C)CC[C@H]2C1(C)C |  |  | 
14 |  | COC(=O)[C@@]1(C)CC[C@]2(C)CC[C@]3(C)C(=CC(=O)[C@@H]4[C@@]5(C)CC[C@H](OC(=O)[C@@H](N)CCC(=O)O)C(C)(C)[C@@H]5CC[C@]43C)[C@@H]2C1 | < 0.19 | > 100 | 18.9
15 |  | CC1(C)[C@@H](O)CC[C@]2(C)[C@H]3C(=O)C=C4[C@@H]5C[C@@](C)(C(=O)OC/C=C/CBr)CC[C@]5(C)CC[C@@]4(C)[C@]3(C)CC[C@@H]12 | < 0.74 | > 40 | 29.6
16 |  | CC1(C)[C@@H](OC(=O)CN)CC[C@]2(C)[C@H]3C(=O)C=C4[C@@H]5C[C@@](C)(C(=O)O)CC[C@]5(C)CC[C@@]4(C)[C@]3(C)CC[C@@H]12 |  | > 100 | > 100
17 | Insoluble | COC(=O)[C@@]1(C)CC[C@]2(C)CC[C@]3(C)C(=CC(=O)[C@@H]4[C@@]5(C)CC[C@H](OC(=O)[C@@H](N)CCCN)C(C)(C)[C@@H]5CC[C@]43C)[C@@H]2C1 |  |  | 
18 |  | CCOC(=O)[C@@]1(C)CC[C@]2(C)CC[C@]3(C)C(=CC(=O)[C@@H]4[C@@]5(C)CC[C@H](OC(=O)[C@H](Cc6ccccc6)NC(=O)OC(C)(C)C)C(C)(C)[C@@H]5CC[C@]43C)[C@@H]2C1 |  | > 2 | > 2
19 |  | C[C@H](N)C(=O)O[C@H]1CC[C@]2(C)[C@H]3C(=O)C=C4[C@@H]5C[C@@](C)(C(=O)O)CC[C@]5(C)CC[C@@]4(C)[C@]3(C)CC[C@H]2C1(C)C | < 0.24 | > 100 | 24
20 |  | CCOC(=O)[C@@]1(C)CC[C@]2(C)CC[C@]3(C)C(=CC(=O)[C@@H]4[C@@]5(C)CC[C@H](OC(=O)[C@H](N)Cc6c[nH]c7ccccc67)C(C)(C)[C@@H]5CC[C@]43C)[C@@H]2C1 | < 0.12 | > 100 | 11.7
21 |  | COC(=O)[C@@]1(C)CC[C@]2(C)CC[C@]3(C)C(=CC(=O)[C@@H]4[C@@]5(C)CC[C@H](OC(=O)[C@H](C)N)C(C)(C)[C@@H]5CC[C@]43C)[C@@H]2C1 [listing 2 of 2 here] |  | > 100 | 20.8
22 |  | CC1(C)[C@@H](O)CC[C@]2(C)[C@H]3C(=O)C=C4[C@@H]5C[C@@](C)(C(=O)OCCBr)CC[C@]5(C)CC[C@@]4(C)[C@]3(C)CC[C@@H]12 | < 0.24 | > 100 | 23.8
23 |  | COC(=O)[C@@]1(C)CC[C@]2(C)CC[C@]3(C)C(=CC(=O)[C@@H]4[C@@]5(C)CC[C@H](OC(=O)CN)C(C)(C)[C@@H]5CC[C@]43C)[C@@H]2C1 | < 0.2 | > 100 | 19.8
24 |  | CC1(C)[C@@H](O)CC[C@]2(C)[C@H]3C(=O)C=C4[C@@H]5C[C@@](C)(C(=O)NCCCCN)CC[C@]5(C)CC[C@@]4(C)[C@]3(C)CC[C@@H]12 | 0.56 | 74.3 | 41.8
25 |  | CC1(C)[C@@H](O)CC[C@]2(C)[C@H]3C(=O)C=C4[C@@H]5C[C@@](C)(C(=O)NCCCCCN)CC[C@]5(C)CC[C@@]4(C)[C@]3(C)CC[C@@H]12 |  | > 100 | > 100
26 |  | COC(=O)[C@@]1(C)CC[C@]2(C)CC[C@]3(C)C(=CC(=O)[C@@H]4[C@@]5(C)CC[C@H](OC(=O)[C@@H](N)CSCc6ccccc6)C(C)(C)[C@@H]5CC[C@]43C)[C@@H]2C1 | < 0.41 | > 100 | 40.6
27 |  | COC(=O)[C@@]1(C)CC[C@]2(C)CC[C@]3(C)C(=CC(=O)[C@@H]4[C@@]5(C)CC[C@H](OC(=O)[C@@H](C)N)C(C)(C)[C@@H]5CC[C@]43C)[C@@H]2C1 | < 0.18 | > 100 | 17.7
28 |  | CC1(C)[C@@H](O)CC[C@]2(C)[C@H]3C(=O)C=C4[C@@H]5C[C@@](C)(C(=O)O/C(=N\C6CCCCC6)NC6CCCCC6)CC[C@]5(C)CC[C@@]4(C)[C@]3(C)CC[C@@H]12 |  | > 10 | > 10
29 |  | CC1(C)[C@@H](O)CC[C@]2(C)[C@H]3C(=O)C=C4[C@@H]5C[C@@](C)(C(=O)O)CC[C@]5(C)CC[C@@]4(C)[C@]3(C)CC[C@@H]12 [ENOXOLONE] |  | > 100 | > 100
